ChEMBL document CHEMBL2346527, “Kinase scaffold repurposing for neglected disease drug discovery: discovery of an efficacious, lapatinib-derived lead compound for trypanosomiasis” (J Med Chem, 2013)

Key:
[1] = test system: HepG2; assay: Cytotoxicity against human HepG2 cells after 48 hrs by MTT assay; type: cell-based; conditions: HepG2, 48 h
How it was run: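 HepG2 cytotoxicity was read by an MTT assay adapted to 384-well format. IC50 was fitted by nonlinear regression (sigmoidal dose-response, variable slope).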

[2] = test system: Trypanosoma brucei brucei; assay: Antitrypanosomal activity against bloodstream form Trypanosoma brucei brucei Lister 427 after 48 hrs by hemocytometer; type: functional, organism-based; conditions: Lister 427, 48 h
How it was run: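 Bloodstream Lister 427 cells were seeded at 2 × 10^3 cells/ml in HMI-9 medium and given drug from 200X DMSO stocks, with DMSO as control. Three independent experiments, each dose in duplicate (n = 6).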

Row | EC50 [2] [µM] | SMILES | IC50 [1] [µM]
1 | 0.38 | Fc1cccc(COc2ccc(Nc3ncnc4ccc(-c5ccc(N6CCCCC6)cc5)cc34)cc2Cl)c1 | –
2 | 4.5 | O=C(NC1CC1)c1cccc(-c2ccc3ncnc(Nc4ccc(OCc5cccc(F)c5)c(Cl)c4)c3c2)c1 | –
3 | 1.21 | O=C(c1ccc(-c2ccc3ncnc(Nc4ccc(OCc5cccc(F)c5)c(Cl)c4)c3c2)cc1)N1CCOCC1 | –
4 | 0.46 | O=S(=O)(c1cccc(-c2ccc3ncnc(Nc4ccc(OCc5cccc(F)c5)c(Cl)c4)c3c2)c1)N1CCCCC1 | > 15
5 | 2.27 | Cc1ccc(-c2ccc3ncnc(Nc4ccc(OCc5cccc(F)c5)c(Cl)c4)c3c2)c2ccccc12 | –
6 | 0.35 | O=S(=O)(c1ccc(-c2ccc3ncnc(Nc4ccc(OCc5cccc(F)c5)c(Cl)c4)c3c2)cc1)N1CCCC1 | > 15
7 | 4.53 | Fc1cccc(COc2ccc(Nc3ncnc4ccc(-c5cccc6ncccc56)cc34)cc2Cl)c1 | –
8 | 0.55 | O=S(=O)(CCSCc1ccc(-c2ccc3ncnc(Nc4ccc(OCc5cccc(F)c5)c(Cl)c4)c3c2)o1)c1ccccc1 | –
9 | 0.53 | CN1CCN(S(=O)(=O)c2ccc(-c3ccc4ncnc(Nc5ccc(OCc6cccc(F)c6)c(Cl)c5)c4c3)cc2)CC1 | > 15
10 | 0.47 | O=S(=O)(c1ccc(-c2ccc3ncnc(Nc4ccc(OCc5cccc(F)c5)c(Cl)c4)c3c2)cc1)N1CCSCC1 | > 15
11 | 4.21 | Cc1nnc(-c2cccc(-c3ccc4ncnc(Nc5ccc(OCc6cccc(F)c6)c(Cl)c5)c4c3)c2)o1 | –
12 | 0.25 | O=S(=O)(c1cccc(-c2ccc3ncnc(Nc4ccc(OCc5cccc(F)c5)c(Cl)c4)c3c2)c1)N1CCCC1 | > 15
13 | 0.81 | CN1CCCN(S(=O)(=O)c2ccc(-c3ccc4ncnc(Nc5ccc(OCc6cccc(F)c6)c(Cl)c5)c4c3)cc2)CC1 | 1.81
14 | 22.6 | O=c1[nH]cc(-c2ccc3ncnc(Nc4ccc(OCc5cccc(F)c5)c(Cl)c4)c3c2)c(=O)[nH]1 | –
15 | 0.28 | O=S(=O)(c1ccc(-c2ccc3ncnc(Nc4ccc(OCc5cccc(F)c5)c(Cl)c4)c3c2)cc1)N1CCNCC1 | 3.32
16 | 0.9 | CS(=O)(=O)c1ccc(-c2ccc3ncnc(Nc4ccc(OCc5cccc(F)c5)c(Cl)c4)c3c2)cc1 | > 15
17 | 1.39 | O=S(=O)(c1ccc(-c2ccc3ncnc(Nc4ccc(OCc5cccc(F)c5)c(Cl)c4)c3c2)cc1)N1CCOCC1 | > 15
18 | 0.76 | Fc1cccc(COc2ccc(Nc3ncnc4ccc(-c5cccc(N6CCCCC6)c5)cc34)cc2Cl)c1 | > 15
19 | 0.32 | O=S(=O)(c1ccc(-c2ccc3ncnc(Nc4ccc(OCc5cccc(F)c5)c(Cl)c4)c3c2)cc1)N1CCCCC1 | > 15
20 | 0.52 | CS(=O)(=O)CCN(CC#N)Cc1ccc(-c2ccc3ncnc(Nc4ccc(OCc5cccc(F)c5)c(Cl)c4)c3c2)o1 [GW616030X] | –
21 | 0.94 | O=C(c1ccc(-c2ccc3ncnc(Nc4ccc(OCc5cccc(F)c5)c(Cl)c4)c3c2)cc1)N1CCCCC1 | –
22 | 0.48 | CC(C)S(=O)(=O)CCNCc1ccc(-c2ccc3ncnc(Nc4ccc(OCc5cccc(F)c5)c(Cl)c4)c3c2)o1 | –
23 | 1.04 | CN(C)S(=O)(=O)c1ccccc1-c1ccc2ncnc(Nc3ccc(OCc4cccc(F)c4)c(Cl)c3)c2c1 | > 15
24 | 3.85 | CCNC(=O)c1ccc(-c2ccc3ncnc(Nc4ccc(OCc5cccc(F)c5)c(Cl)c4)c3c2)cc1F | –
25 | 1.5 | Fc1cccc(COc2ccc(Nc3ncnc4ccc(-c5ccc(CN6CCCCC6)cc5)cc34)cc2Cl)c1 | –
26 | 1.88 | COc1cc(Nc2ncnc3ccc(-c4ccc(S(=O)(=O)N5CCOCC5)cc4)cc23)ccc1OCc1cccc(F)c1 | > 15
27 | 0.65 | O=S(=O)(c1ccc(-c2ccc3ncnc(Nc4ccc(OCc5cccc(F)c5)cc4)c3c2)cc1)N1CCOCC1 | > 15

The remaining lines, values behind:

Row | SMILES | EC50 [2] [µM] | IC50 [1] [µM]
28 | c1ccc(Nc2ncnc3ccc(-c4cccc(N5CCOCC5)c4)cc23)cc1 | 11 | 7.02
29 | CC1(C)OB(O)c2cc(NC(=O)c3ccc(F)cc3C(F)(F)F)ccc21 [ACOZIBOROLE] | 0.794 | –
30 | CC(C)(C)NS(=O)(=O)c1ccccc1-c1ccc2ncnc(Nc3ccc(OCc4cccc(F)c4)c(Cl)c3)c2c1 | 4.66 | –
31 | COc1ccc(Nc2ncnc3ccc(-c4ccc(S(=O)(=O)N5CCOCC5)cc4)cc23)cc1Cl | 0.82 | > 15
32 | NCCCC(N)(C(=O)O)C(F)F (configuration not stated) [EFLORNITHINE] | 16.4 | –
33 | Cc1ccc(Nc2ncnc3ccc(-c4ccc(S(=O)(=O)N5CCOCC5)cc4)cc23)cc1 | 1.15 | > 15
34 | Nc1nc(N)nc(Nc2ccc([As]3SCC(CO)S3)cc2)n1 (configuration not stated) [MELARSOPROL] | 0.0063 | –
35 | Fc1cccc(COc2ccc(Nc3ncnc4ccc(-c5cccc(CN6CCCCC6)c5)cc34)cc2Cl)c1 | 0.65 | –
36 | CS(=O)(=O)CCN(Cc1ccccc1)Cc1ccc(-c2ccc3ncnc(Nc4ccc(OCc5cccc(F)c5)c(Cl)c4)c3c2)o1 | 1.51 | –
37 | O=S(=O)(c1ccc(-c2ccc3ncnc(Nc4ccc(OCc5cccc(Br)c5)c(Cl)c4)c3c2)cc1)N1CCOCC1 | 0.68 | > 15
38 | O=S(=O)(c1ccc(-c2ccc3ncnc(Nc4ccc(O)c(Cl)c4)c3c2)cc1)N1CCOCC1 | 1.06 | > 15
39 | Fc1cccc(COc2ccc(Nc3ncnc4ccc(-c5ccc(N6CCOCC6)cc5)cc34)cc2Cl)c1 | 1.91 | 9.6
40 | O=S(=O)(c1ccc(-c2ccc3ncnc(Nc4ccc(OCc5cccc(F)c5F)c(Cl)c4)c3c2)cc1)N1CCOCC1 | 0.82 | > 15
41 | O=S(=O)(c1ccc(-c2ccc3ncnc(Nc4ccc(OCc5ccc(F)cc5)c(Cl)c4)c3c2)cc1)N1CCOCC1 | 1.34 | > 15
42 | c1ccc(COc2ccc(Nc3ncnc4ccc(-c5cccc(N6CCOCC6)c5)cc34)cc2)cc1 | 0.18 | > 20
43 | CS(=O)(=O)c1cccc(-c2ccc3ncnc(Nc4ccc(OCc5cccc(F)c5)c(Cl)c4)c3c2)c1 | 3.21 | > 15
44 | O=S(=O)(c1ccc(-c2ccc3ncnc(Nc4ccc(OCc5ccccc5F)c(Cl)c4)c3c2)cc1)N1CCOCC1 | 1.65 | > 15
45 | O=S(=O)(c1ccc(-c2ccc3ncnc(Nc4ccc(OCc5cccc(Cl)c5)c(Cl)c4)c3c2)cc1)N1CCOCC1 | 0.66 | > 15

Row | SMILES | EC50 [2] [µM] | IC50 [1] [µM]
46 | O=S(=O)(c1ccc(-c2ccc3ncnc(Nc4ccc(OCc5cc(F)cc(F)c5F)c(Cl)c4)c3c2)cc1)N1CCOCC1 | 1.12 | > 3
47 | O=S1(=O)CCN(Cc2ccc(-c3ccc4ncnc(Nc5ccc(OCc6ccccc6)c(Cl)c5)c4c3)o2)CC1 | 0.41 | –
48 | Clc1cc(Nc2ncnc3ccc(-c4cccc(N5CCOCC5)c4)cc23)ccc1OCc1ccccc1 | 0.23 | > 20
49 | COc1cccc(COc2ccc(Nc3ncnc4ccc(-c5ccc(S(=O)(=O)N6CCOCC6)cc5)cc34)cc2Cl)c1 | 1.43 | > 15
50 | Fc1cccc(COc2ccc(Nc3ncnc4ccc(-c5cc6ccccc6s5)cc34)cc2Cl)c1 | 5.98 | –
51 | CCCS(=O)(=O)CCNCc1ccc(-c2ccc3ncnc(Nc4ccc(OCc5cccc(F)c5)c(Cl)c4)c3c2)o1 | 0.43 | –
52 | O=S(=O)(c1ccc(-c2ccc3ncnc(Nc4ccc(OCc5ccc(C(F)(F)F)c(F)c5)c(Cl)c4)c3c2)cc1)N1CCOCC1 | 0.54 | > 15
53 | O=S(=O)(c1ccc(-c2ccc3ncnc(Nc4ccccc4)c3c2)cc1)N1CCOCC1 | 1.44 | > 3
54 | O=C(c1cccc(-c2ccc3ncnc(Nc4ccc(OCc5cccc(F)c5)c(Cl)c4)c3c2)c1)N1CCCCC1 | 0.14 | > 6
55 | O=C(c1cccc(-c2ccc3ncnc(Nc4ccc(OCc5cccc(F)c5)c(Cl)c4)c3c2)c1)N1CCOCC1 | 0.55 | –
56 | N=C(N)c1ccc(OCCCCCOc2ccc(C(=N)N)cc2)cc1 [PENTAMIDINE] | 0.0035 | –
57 | Fc1cccc(COc2ccc(Nc3ncnc4ccc(-c5ccc(CN6CCOCC6)cc5)cc34)cc2Cl)c1 | 0.99 | 12.9
58 | O=S(=O)(c1ccc(-c2ccc3ncnc(Nc4ccc(OCc5ccccc5)c(Cl)c4)c3c2)cc1)N1CCOCC1 | 1.35 | > 15
59 | Oc1ccc(-c2ccc3ncnc(Nc4ccc(OCc5cccc(F)c5)c(Cl)c4)c3c2)cc1 | 6.45 | –
60 | Fc1cccc(COc2ccc(Nc3ncnc4ccc(-c5ccccc5Oc5ccccc5)cc34)cc2Cl)c1 | 5.3 | –
61 | Fc1cccc(COc2ccc(Nc3ncnc4ccc(-c5cccc(CN6CCOCC6)c5)cc34)cc2Cl)c1 | 0.36 | –
62 | O=S(=O)(c1cccc(-c2ccc3ncnc(Nc4ccc(OCc5cccc(F)c5)c(Cl)c4)c3c2)c1)N1CCOCC1 | – | > 15
63 | CS(=O)(=O)CCNCc1ccc(-c2ccc3ncnc(Nc4ccc(OCc5ccccc5)c(Br)c4)c3c2)o1 | 0.56 | –
